One assay relates to MKN-45. In words: Antiproliferative activity against human MKN45 cells assessed as cell viability at 10 uM after 72 hrs by MTT assay relative to control. Type of assay: functional. Particulars: MKN-45, 72 h, read-out: Activity. The essentials:
(§1)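 Single-concentration MTT screen. Log-phase cells in DMEM with 10% FCS were treated for 72 h in 96-well plates. After MTT and DMSO, absorbance was read at 570 nm. Viability was calculated relative to control as mean ± SD of three independent experiments.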

The test system of a further assay is KB. The assay can be described thus: Antiproliferative activity against human KB cells assessed as cell viability at 10 uM after 72 hrs by MTT assay relative to control. Format: functional. Particulars: read-out: Activity. Put shortly:
as §1

The record followed here is ChEMBL document CHEMBL4130512, “Design, synthesis and biological evaluation of novel α-hederagenin derivatives with anticancer activity” (Eur J Med Chem, 2017).

Molecules are shown by their SMILES.

Consider `CC1(C)CC[C@]2(C(=O)OCc3ccccc3)CC[C@]3(C)C(=CC[C@@H]4[C@@]5(C)CCC(=O)[C@@](C)(COC(=O)c6ccccc6C(=O)O)[C@@H]5CC[C@]43C)[C@@H]2C1`, for which the viability at 10 µM was 40% in the assay on MKN-45 and 51% with KB.

Consider `CC1(C)CC[C@]2(C(=O)OCc3ccccc3)CC[C@]3(C)C(=CC[C@@H]4[C@@]5(C)CCC(=O)[C@@](C)(COC(=O)CCC(=O)Oc6ccc(CCO[N+](=O)[O-])cc6)[C@@H]5CC[C@]43C)[C@@H]2C1`, for which the figures for the viability at 10 µM in the assay on MKN-45 and in the assay on KB were 100% and 53%, respectively.

As for `CC1(C)CC[C@]2(C(=O)OCc3ccccc3)CC[C@]3(C)C(=CC[C@@H]4[C@@]5(C)CCC(=O)[C@@](C)(COC(=O)CCC(=O)Nc6ccc(N)cc6)[C@@H]5CC[C@]43C)[C@@H]2C1`, the results for the viability at 10 µM in the assay on MKN-45 and in the assay with KB were 92% and 51%, respectively.

Turning to `CC1(C)CC[C@]2(C(=O)OCc3ccccc3)CC[C@]3(C)C(=CC[C@@H]4[C@@]5(C)Cc6nccnc6[C@@](C)(COC(=O)CCC(=O)Oc6ccc(CCO[N+](=O)[O-])cc6)[C@@H]5CC[C@]43C)[C@@H]2C1`, the viability at 10 µM in the assay on MKN-45 was 100%; with KB, 69%.

Regarding `CC1(C)CC[C@]2(C(=O)OCc3ccccc3)CC[C@]3(C)C(=CC[C@@H]4[C@@]5(C)Cc6nccnc6[C@@](C)(COC(=O)CCC(=O)Nc6ccccc6N)[C@@H]5CC[C@]43C)[C@@H]2C1`, the viability at 10 µM stood at 86% in the assay on MKN-45 and 57% with KB.

On to `CC1(C)CC[C@]2(C(=O)OCc3ccccc3)CC[C@]3(C)C(=CC[C@@H]4[C@@]5(C)CCC(OC(=O)CCCCCO[N+](=O)[O-])[C@@](C)(COC(=O)CCCCCO[N+](=O)[O-])[C@@H]5CC[C@]43C)[C@@H]2C1` (stereo partly specified), for which the viability at 10 µM worked out at 85% in the assay on MKN-45 and 61% with KB.

Take `CC1(C)CC[C@]2(C(=O)OCc3ccccc3)CC[C@]3(C)C(=CC[C@@H]4[C@@]5(C)CCC(=O)[C@@](C)(COC(=O)c6ccccc6C(=O)OCCc6ccc(OCCO[N+](=O)[O-])cc6)[C@@H]5CC[C@]43C)[C@@H]2C1`: the values for the viability at 10 µM in the assay with MKN-45 and in the assay on KB were 89% and 67%, respectively.

With `CC1(C)CC[C@]2(C(=O)OCc3ccccc3)CC[C@]3(C)C(=CC[C@@H]4[C@@]5(C)Cc6nccnc6[C@@](C)(COC(=O)CCCCCO[N+](=O)[O-])[C@@H]5CC[C@]43C)[C@@H]2C1`, the viability at 10 µM is 84% in the assay on MKN-45 and 63% in the assay on KB.

In the case of `CC1(C)CC[C@]2(C(=O)OCc3ccccc3)CC[C@]3(C)C(=CC[C@@H]4[C@@]5(C)Cc6nccnc6[C@@](C)(CO)[C@@H]5CC[C@]43C)[C@@H]2C1`, the viability at 10 µM in the assay on MKN-45 worked out at 77%; in the assay on KB it was 75%.

In the case of `CC1(C)CC[C@]2(C(=O)OCc3ccccc3)CC[C@]3(C)C(=CC[C@@H]4[C@@]5(C)Cc6nccnc6[C@@](C)(COC(=O)CCCCO[N+](=O)[O-])[C@@H]5CC[C@]43C)[C@@H]2C1`, the viability at 10 µM turned out to be 89% in the assay with MKN-45 and 59% with KB.

Regarding `CC1(C)CC[C@]2(C(=O)OCc3ccccc3)CC[C@]3(C)C(=CC[C@@H]4[C@@]5(C)CCC(=O)[C@@](C)(COC(=O)c6ccccc6C(=O)Nc6cccc(N)c6)[C@@H]5CC[C@]43C)[C@@H]2C1`, the values for the viability at 10 µM in the assay with MKN-45 and with KB were 93% and 62%, respectively.

Consider `CC1(C)CC[C@]2(C(=O)OCc3ccccc3)CC[C@]3(C)C(=CC[C@@H]4[C@@]5(C)CC/C(=N\O)[C@@](C)(CO)[C@@H]5CC[C@]43C)[C@@H]2C1`, for which the viability at 10 µM worked out at 64% in the assay on MKN-45 and 76% in the assay with KB.

Turning to `CC1(C)CC[C@]2(C(=O)OCc3ccccc3)CC[C@]3(C)C(=CC[C@@H]4[C@@]5(C)CCC(=O)[C@@](C)(COC(=O)CCC(=O)Nc6ccccc6N)[C@@H]5CC[C@]43C)[C@@H]2C1`, the viability at 10 µM was 99% in the assay on MKN-45 and 50% in the assay with KB.

As for `CC1(C)CC[C@]2(C(=O)OCc3ccccc3)CC[C@]3(C)C(=CC[C@@H]4[C@@]5(C)Cc6nccnc6[C@@](C)(COC(=O)CCC(=O)O)[C@@H]5CC[C@]43C)[C@@H]2C1`, the viability at 10 µM in the assay on MKN-45 came to 70%; with KB, 98%.

Take `CC1(C)CC[C@]2(C(=O)OCc3ccccc3)CC[C@]3(C)C(=CC[C@@H]4[C@@]5(C)Cc6nccnc6[C@@](C)(COC(=O)c6ccccc6C(=O)OCCc6ccc(OCCO[N+](=O)[O-])cc6)[C@@H]5CC[C@]43C)[C@@H]2C1`: the viability at 10 µM in the assay with MKN-45 was found to be 84%; in the assay on KB, 55%.

With `CC1(C)CC[C@]2(C(=O)OCc3ccccc3)CC[C@]3(C)C(=CC[C@@H]4[C@@]5(C)Cc6nccnc6[C@@](C)(COC(=O)c6ccccc6C(=O)Oc6ccc(CCO[N+](=O)[O-])cc6)[C@@H]5CC[C@]43C)[C@@H]2C1`, the viability at 10 µM with MKN-45 amounted to 78%; in the assay on KB it was 49%.

For `CC1(C)CC[C@]2(C(=O)OCc3ccccc3)CC[C@]3(C)C(=CC[C@@H]4[C@@]5(C)CCC(OC(=O)CCCCO[N+](=O)[O-])[C@@](C)(COC(=O)CCCCO[N+](=O)[O-])[C@@H]5CC[C@]43C)[C@@H]2C1` (stereo partly specified), the viability at 10 µM is 97% with MKN-45 and 58% in the assay with KB.

Take `CC1(C)CC[C@]2(C(=O)OCc3ccccc3)CC[C@]3(C)C(=CC[C@@H]4[C@@]5(C)CCC(=O)[C@@](C)(COC(=O)CCCCO[N+](=O)[O-])[C@@H]5CC[C@]43C)[C@@H]2C1`: the values for the viability at 10 µM with MKN-45 and with KB were 54% and 60%, respectively.

In the case of `CC1(C)CC[C@]2(C(=O)OCc3ccccc3)CC[C@]3(C)C(=CC[C@@H]4[C@@]5(C)Cc6nccnc6[C@@](C)(COC(=O)CCC(=O)OCCc6ccc(OCCO[N+](=O)[O-])cc6)[C@@H]5CC[C@]43C)[C@@H]2C1`, the figures for the viability at 10 µM in the assay on MKN-45 and in the assay on KB were 93% and 50%, respectively.

Take `CC1(C)CC[C@]2(C(=O)OCc3ccccc3)CC[C@]3(C)C(=CC[C@@H]4[C@@]5(C)CCC(=O)[C@@](C)(COC(=O)CCC(=O)OCCc6ccc(OCCO[N+](=O)[O-])cc6)[C@@H]5CC[C@]43C)[C@@H]2C1`: the figures for the viability at 10 µM in the assay on MKN-45 and with KB were 93% and 76%, respectively.

Take `CC1(C)CC[C@]2(C(=O)OCc3ccccc3)CC[C@]3(C)C(=CC[C@@H]4[C@@]5(C)CCC(=O)[C@@](C)(COC(=O)c6ccccc6C(=O)Oc6ccc(CCO[N+](=O)[O-])cc6)[C@@H]5CC[C@]43C)[C@@H]2C1`: the viability at 10 µM stood at 78% with MKN-45 and 86% with KB.

`CC1(C)CC[C@]2(C(=O)OCc3ccccc3)CC[C@]3(C)C(=CC[C@@H]4[C@@]5(C)CCC(=O)[C@@](C)(COC(=O)CCCCCO[N+](=O)[O-])[C@@H]5CC[C@]43C)[C@@H]2C1`: the viability at 10 µM in the assay with MKN-45 was 75%; with KB, 50%.

With `CC1(C)CC[C@]2(C(=O)OCc3ccccc3)CC[C@]3(C)C(=CC[C@@H]4[C@@]5(C)Cc6nccnc6[C@@](C)(COC(=O)c6ccccc6C(=O)O)[C@@H]5CC[C@]43C)[C@@H]2C1`, the viability at 10 µM in the assay with MKN-45 came to 84%; in the assay with KB it was 81%.
